≈ marks a conversion by molar mass, not a printed value.
What was measured:
[1] = tested on: Candida albicans; test: Inhibition of ABC efflux pumps in fluconazole resistant Candida albicans 167-1 assessed as reduction in energy-dependent rhodamine 6G efflux in presence of 0.1 M glucose after 25 mins […] relative to control
[2] = tested on: Candida albicans; test: Antifungal activity against fluconazole susceptible Candida albicans 004gr in presence of fluconazole by CLSI protocol based broth microdilution method; type: functional
[3] = tested on: Candida albicans; test: Antifungal activity against fluconazole resistant Candida albicans 167-1 in presence of fluconazole by CLSI protocol based broth microdilution method; type: functional
Outline: (§1)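 Checkerboard-style combination with fluconazole at a 1 : 1 ratio, over concentrations 2–4 fold below each agent's MIC alone, by CLSI broth microdilution. Fractional inhibitory concentration index calculated and interpreted as synergy (<0.5), additive (0.5–1), indifferent or antagonistic.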

[4] = tested on: Candida albicans; test: Antifungal activity against fluconazole susceptible Candida albicans 004B1 in presence of fluconazole by CLSI protocol based broth microdilution method; type: functional
[5] = tested on: Candida albicans; test: Antifungal activity against fluconazole resistant Candida albicans A171 in presence of fluconazole by CLSI protocol based broth microdilution method; type: functional; outline: as §1
[6] = tested on: Candida albicans; test: Down regulation of ERG11 gene expression in fluconazole susceptible Candida albicans ATCC 90028 at MIC after 2 hrs by qRT PCR analysis relative to control; type: functional
Outline: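 Cells exposed to compound at MIC for 2 h; total RNA isolated, cDNA synthesised, ERG11 measured by real-time qPCR with ACT1 as endogenous control. Triplicate independent experiments; mean ± standard deviation.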

[7] = tested on: Candida albicans; test: Antifungal activity against fluconazole resistant Candida albicans 167-2 by CLSI protocol based broth microdilution method; type: functional
Outline: (§2)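 Broth microdilution per CLSI M27-A3 against clinical C. albicans isolates. Strains sub-cultured at least twice on Tryptone Soya Agar, 37 °C, 48 h. Compounds dissolved in DMSO at 2000 μg mL–1 stock. Fluconazole positive control, plus culture, media and vehicle controls. Run in duplicate; MIC in μg mL–1.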

[8] = tested on: Candida albicans; test: Antifungal activity against fluconazole resistant Candida albicans 167-2 in presence of fluconazole by CLSI protocol based broth microdilution method; type: functional; outline: as §1
[9] = tested on: Candida albicans; test: Inhibition of ABC efflux pumps in fluconazole resistant Candida albicans A171 assessed as reduction in energy-dependent rhodamine 6G efflux in presence of 0.1 M glucose after 25 mins by fluorescence assay relative to control
Outline: (§3)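 Cells grown in TSB at 37 °C for 8 h, washed, resuspended in glucose-free PBS at 1 × 10^8 cells. De-energized 45 min with 5 mM deoxyglucose plus 5 mM dinitrophenol. […] Washed, sampled 5–25 min, then 0.1 M glucose added. Absorbance 527 nm, R6G from standard curve.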

[10] = tested on: Candida albicans; test: Inhibition of ABC efflux pumps in fluconazole susceptible Candida albicans 0072gr assessed as reduction in energy-dependent rhodamine 6G efflux in presence of 0.1 M glucose after 25 mins […] relative to control
[11] = tested on: Candida albicans; test: Inhibition of ABC efflux pumps in fluconazole susceptible Candida albicans 002B1 assessed as reduction in energy-dependent rhodamine 6G efflux in presence of 0.1 M glucose after 25 mins […] relative to control
[12] = tested on: Candida albicans; test: Antifungal activity against fluconazole resistant Candida albicans A171 by CLSI protocol based broth microdilution method; type: functional; outline: as §2
[13] = tested on: Candida albicans; test: Antifungal activity against fluconazole susceptible Candida albicans 002B1 in presence of fluconazole by CLSI protocol based broth microdilution method; type: functional
[14] = tested on: Candida albicans; test: Antifungal activity against fluconazole susceptible Candida albicans 0079gr in presence of fluconazole by CLSI protocol based broth microdilution method; type: functional
[15] = tested on: Candida albicans; test: Antifungal activity against fluconazole susceptible Candida albicans 0079gr by CLSI protocol based broth microdilution method; type: functional
Outline: (§4)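 Clinical isolates and control strain subcultured at least twice on TSA, 37 °C, 48 h. MICs by CLSI M27-A3 broth microdilution; compounds dissolved in DMSO to 2000 μg mL–1 stock. Fluconazole positive control, culture, media and DMSO vehicle controls in each run. Duplicate experiments; MIC in μg mL–1.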

[16] = tested on: Candida albicans; test: Down regulation of ERG11 gene expression in fluconazole resistant Candida albicans A171 at MIC after 2 hrs by qRT PCR analysis relative to control; type: functional
Outline: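 Cells exposed 2 h to test agents at MIC. Total RNA isolated, cDNA synthesized, qPCR for ERG11 with ACT1 as endogenous control. Triplicate independent experiments, reported as mean ± standard deviation.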

[17] = tested on: Candida albicans; test: Inhibition of ergosterol biosynthesis in fluconazole susceptible Candida albicans ATCC 90028 at 0.5 to 1 times MIC relative to control; type: functional
Outline: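 ATCC90028 grown in 50 ml TSB with MIC and ½ MIC of compound; untreated and 8 μg mL–1 fluconazole controls. Sterols extracted by alcoholic KOH method and spectrophotometrically scanned; ergosterol % calculated from A281.5 and A230 (E values 290 and 518) with dilution factor, per pellet weight.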

[18] = tested on: Candida albicans; test: Antifungal activity against fluconazole susceptible Candida albicans 0072gr in presence of fluconazole by CLSI protocol based broth microdilution method; type: functional
[19] = tested on: Candida albicans; test: Antifungal activity against fluconazole susceptible Candida albicans 0072gr by CLSI protocol based broth microdilution method; type: functional; outline: as §4
[20] = tested on: Candida albicans; test: Antifungal activity against fluconazole resistant Candida albicans 167-1 by CLSI protocol based broth microdilution method; type: functional; outline: as §2
[21] = tested on: Candida albicans; test: Antifungal activity against fluconazole susceptible Candida albicans 004B1 by CLSI protocol based broth microdilution method; type: functional; outline: as §4
[22] = tested on: Candida albicans; test: Antifungal activity against Candida albicans ATCC 90028 in presence of fluconazole by CLSI protocol based broth microdilution method; type: functional
[23] = tested on: Candida albicans; test: Antifungal activity against fluconazole susceptible Candida albicans 003gr by CLSI protocol based broth microdilution method; type: functional; outline: as §4
[24] = tested on: Candida albicans; test: Inhibition of ABC efflux pumps in fluconazole susceptible Candida albicans 004gr assessed as reduction in energy-dependent rhodamine 6G efflux in presence of 0.1 M glucose after 25 mins by fluorescence assay relative to control; outline: as §3
[25] = tested on: Candida albicans; test: Antifungal activity against fluconazole susceptible Candida albicans 004gr by CLSI protocol based broth microdilution method; type: functional; outline: as §4
[26] = tested on: Candida albicans; test: Antifungal activity against fluconazole susceptible Candida albicans 002B1 by CLSI protocol based broth microdilution method; type: functional; outline: as §4
[27] = tested on: Candida albicans; test: Antifungal activity against fluconazole susceptible Candida albicans 003gr in presence of fluconazole by CLSI protocol based broth microdilution method; type: functional
[28] = tested on: Candida albicans; test: Inhibition of ABC efflux pumps in fluconazole resistant Candida albicans 167-2 assessed as reduction in energy-dependent rhodamine 6G efflux in presence of 0.1 M glucose after 25 mins […] relative to control
[29] = tested on: Candida albicans; test: Inhibition of ergosterol biosynthesis in fluconazole resistant Candida albicans A171 at 0.5 to 1 times MIC relative to control; type: functional
Outline: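 Total sterols quantified by alcoholic KOH extraction in cells grown in 50 ml TSB with compounds at MIC and ½ MIC; untreated and 8 μg mL–1 fluconazole controls. Spectral scan; ergosterol content from A281.5 and A230 absorbances, dilution factor and pellet weight, correcting for 24(28) DHE.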

[30] = tested on: Candida albicans; test: Antifungal activity against Candida albicans ATCC 90028 by CLSI protocol based broth microdilution method; type: functional; outline: as §4
[31] = tested on: Candida albicans; test: Inhibition of ABC efflux pumps in fluconazole susceptible Candida albicans 003gr assessed as reduction in energy-dependent rhodamine 6G efflux in presence of 0.1 M glucose after 25 mins […] relative to control
[32] = tested on: Candida albicans; test: Inhibition of ABC efflux pumps in fluconazole susceptible Candida albicans 004B1 assessed as reduction in energy-dependent rhodamine 6G efflux in presence of 0.1 M glucose after 25 mins by fluorescence assay relative to control; outline: as §3
[33] = tested on: Candida albicans; test: Inhibition of ABC efflux pumps in fluconazole susceptible Candida albicans 0079gr assessed as reduction in energy-dependent rhodamine 6G efflux in presence of 0.1 M glucose after 25 mins by fluorescence assay relative to control; outline: as §3

| SMILES | inhibition [1] [%] | fractional inhibitory concentration index (FICI) [2] | fractional inhibitory concentration index (FICI) [3] | fractional inhibitory concentration index (FICI) [4] | fractional inhibitory concentration index (FICI) [5] | MIC [7] [µg/mL] | fractional inhibitory concentration index (FICI) [8] | inhibition [9] [%] | inhibition [10] [%] | inhibition [11] [%] | MIC [12] [µg/mL] | fractional inhibitory concentration index (FICI) [13] | fractional inhibitory concentration index (FICI) [14] | MIC [15] [µg/mL] | inhibition (INH) [17] | fractional inhibitory concentration index (FICI) [18] | MIC [19] [µg/mL] | MIC [20] [µg/mL] | MIC [21] [µg/mL] | fractional inhibitory concentration index (FICI) [22] | other results |
| --- | --- | --- | --- | --- | --- | --- | --- | --- | --- | --- | --- | --- | --- | --- | --- | --- | --- | --- | --- | --- | --- |
| O=C1NC(c2ccccc2)=CC(c2ccc(C3C=C(c4ccccc4)NC(=O)N3)cc2)N1 (stereo not given) | < 20 | 0.13 - 0.38 | 0.031 - 0.25 | 0.13 - 0.38 | 0.031 - 0.25 | 4 to 8 (≈ 9.47 to 18.9 µM) | 0.031 | < 20 | < 20 | < 20 | 4 to 8 (≈ 9.47 to 18.9 µM) | 0.13 - 0.38 | 0.13 - 0.38 | 0.25 to 2 (≈ 0.592 to 4.73 µM) | 66 - 99% | 0.13 - 0.38 | 0.25 to 2 (≈ 0.592 to 4.73 µM) | 4 to 8 (≈ 9.47 to 18.9 µM) | 0.25 to 2 (≈ 0.592 to 4.73 µM) | 0.13 - 0.38 | fold change (FC) [6]: 1.5 - 13; fold change (FC) [16]: 1.25 - 10; MIC [23]: 0.25 to 2 µg/mL (≈ 0.592 to 4.73 µM); inhibition [24]: < 20%; MIC [25]: 0.25 to 2 µg/mL (≈ 0.592 to 4.73 µM); MIC [26]: 0.25 to 2 µg/mL (≈ 0.592 to 4.73 µM); fractional inhibitory concentration index (FICI) [27]: 0.13 - 0.38; inhibition [28]: < 20%; inhibition (INH) [29]: 49 - 94%; MIC [30]: 0.25 to 2 µg/mL (≈ 0.592 to 4.73 µM); inhibition [31]: < 20%; inhibition [32]: < 20%; inhibition [33]: < 20% |
| O=C1NC(c2ccccc2)=CC(c2ccccc2)N1 (stereo not given) | < 20 | 0.31 - 1.5 | 0.129 - 0.27 | 0.31 - 1.5 | 0.129 - 0.27 | 8 to 16 (≈ 32 to 63.9 µM) | 0.129 - 0.27 | < 20 | < 20 | < 20 | 8 to 16 (≈ 32 to 63.9 µM) | 0.31 - 1.5 | 0.31 - 1.5 | 1 to 8 (≈ 4 to 32 µM) | 66 - 99% | 0.31 - 1.5 | 1 to 8 (≈ 4 to 32 µM) | 8 to 16 (≈ 32 to 63.9 µM) | 1 to 8 (≈ 4 to 32 µM) | 0.31 - 1.5 | MIC [23]: 1 to 8 µg/mL (≈ 4 to 32 µM); inhibition [24]: < 20%; MIC [25]: 1 to 8 µg/mL (≈ 4 to 32 µM); MIC [26]: 1 to 8 µg/mL (≈ 4 to 32 µM); fractional inhibitory concentration index (FICI) [27]: 0.31 - 1.5; inhibition [28]: < 20%; inhibition (INH) [29]: 49 - 94%; MIC [30]: 1 to 8 µg/mL (≈ 4 to 32 µM); inhibition [31]: < 20%; inhibition [32]: < 20%; inhibition [33]: < 20% |
| NC(=S)N1N=C(c2ccccc2)CC1c1ccccc1 (stereo not given) | < 20 | 1.97 - 4.28 | 0.75 - 1.5 | 1.97 - 4.28 | 0.75 - 1.5 | 500 (≈ 1780 µM) | 0.75 - 1.5 | < 20 | < 20 | < 20 | 500 (≈ 1780 µM) | 1.97 - 4.28 | 1.97 - 4.28 | 125 to 500 (≈ 444 to 1780 µM) | 66 - 99% | 1.97 - 4.28 | 125 to 500 (≈ 444 to 1780 µM) | 500 (≈ 1780 µM) | 125 to 500 (≈ 444 to 1780 µM) | 1.97 - 4.28 | MIC [23]: 125 to 500 µg/mL (≈ 444 to 1780 µM); inhibition [24]: < 20%; MIC [25]: 125 to 500 µg/mL (≈ 444 to 1780 µM); MIC [26]: 125 to 500 µg/mL (≈ 444 to 1780 µM); fractional inhibitory concentration index (FICI) [27]: 1.97 - 4.28; inhibition [28]: < 20%; inhibition (INH) [29]: 49 - 94%; MIC [30]: 125 to 500 µg/mL (≈ 444 to 1780 µM); inhibition [31]: < 20%; inhibition [32]: < 20%; inhibition [33]: < 20% |
